Measured values published in ChEMBL document CHEMBL1275294, “Synthesis and anticancer activity evaluation of 4-thiazolidinones containing benzothiazole moiety” (2010).
Calls of active or inactive are those of the source. The calls are words filed in the database; no cut-off is given here.

What was measured:
SF-295 [1] = test: Anticancer activity against human SF295 cells assessed as cell growth at 10 uM after 48 hrs by SRB assay; type: functional; conditions: SF-295, 48 h, read-out: Activity
Summary of the method: (§1)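 NCI primary screen: compound added at a single concentration of 10^-5 M to the human tumor cell line panel, 48 h incubation, end-point by sulforhodamine B protein staining read spectrophotometrically. Result expressed as percent growth of treated cells relative to untreated control cells.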

NCI60 = test: Anticancer activity against human NCI60 cells assessed as cell growth inhibition after 48 hrs by SRB assay; type: functional, cell-based
Summary of the method: (§2)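 NCI full panel of about 60 human tumor cell lines, five 10-fold dilutions from 10^-4 to 10^-8 M, 48 h continuous exposure, SRB protein assay read spectrophotometrically. Percent growth from time-zero, untreated-control and treated absorbances. GI50 is the molar concentration giving 50% net growth inhibition, TGI total inhibition, LC50 50% net cell death. Mean graph midpoints include insensitive lines at the top concentration.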

[2] = Anticancer activity against human NCI60 cells assessed as cell growth at 10 uM after 48 hrs by SRB assay; type: functional; conditions: NCI60, 48 h, read-out: Activity; summary of the method: as §1
SR = test: Anticancer activity against human SR cells assessed as cell growth at 10 uM after 48 hrs by SRB assay; type: functional; conditions: read-out: Activity; summary of the method: as §1
HL-60(TB) = test: Growth inhibition of human HL-60(TB) cells after 48 hrs by SRB assay; type: functional; conditions: HL-60, 48 h
Summary of the method: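 NCI 60-cell-line screen, five 10-fold dilutions of the compound, 48-h continuous drug exposure. Cell growth is measured with the sulforhodamine B protein stain and read spectrophotometrically against untreated controls and a time-zero plate (Tz). GI50 is the molar concentration giving 50% net growth inhibition. Values outside the tested range are reported as above or below the extreme concentration.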

RPMI-8226 [3] = test: Growth inhibition of human RPMI8226 cells after 48 hrs by SRB assay; type: functional; conditions: RPMI-8226, 48 h; summary of the method: as §2
NCI-H226 = test: Growth inhibition of human NCI-H226 cells after 48 hrs by SRB assay; type: functional; conditions: NCI-H226, 48 h; summary of the method: as §2
KM12 = test: Growth inhibition of human KM12 cells after 48 hrs by SRB assay; type: functional; conditions: KM12, 48 h; summary of the method: as §2
SW-620 = test: Growth inhibition of human SW620 cells after 48 hrs by SRB assay; type: functional; conditions: SW-620, 48 h; summary of the method: as §2
SNB-75 [4] = test: Growth inhibition of human SNB75 cells after 48 hrs by SRB assay; type: functional; conditions: SNB-75, 48 h; summary of the method: as §2
U-251 = test: Growth inhibition of human U251 cells after 48 hrs by SRB assay; type: functional; conditions: U-251, 48 h; for TGI: read-out: pTGI (converted); summary of the method: as §2
LOX IMVI = test: Growth inhibition of human LOXIMVI cells after 48 hrs by SRB assay; type: functional; summary of the method: as §2
SK-MEL-28 = test: Growth inhibition of human SK-MEL-28 cells after 48 hrs by SRB assay; type: functional; conditions: SK-MEL-28, 48 h; summary of the method: as §2
OVCAR-3 = test: Growth inhibition of human OVCAR-3 cells after 48 hrs by SRB assay; type: functional; conditions: OVCAR-3, 48 h; summary of the method: as §2
A498 = test: Growth inhibition of human A498 cells after 48 hrs by SRB assay; type: functional; conditions: A498, 48 h; summary of the method: as §2
DU-145 = test: Growth inhibition of human DU145 cells after 48 hrs by SRB assay; type: functional; conditions: DU-145, 48 h; summary of the method: as §2
BT-549 = test: Growth inhibition of human BT549 cells after 48 hrs by SRB assay; type: functional; conditions: BT-549, 48 h; for TGI: read-out: pTGI (converted); summary of the method: as §2
SNB-75 [5] = test: Anticancer activity against human SNB75 cells assessed as cell growth at 10 uM after 48 hrs by SRB assay; type: functional; conditions: SNB-75, 48 h, read-out: Activity; summary of the method: as §1
HOP-92 [6] = test: Growth inhibition of human HOP92 cells after 48 hrs by SRB assay; type: functional; conditions: HOP-92, 48 h; summary of the method: as §2
NCI-H23 = test: Growth inhibition of human NCI-H23 cells after 48 hrs by SRB assay; type: functional; conditions: NCI-H23, 48 h; summary of the method: as §2
HCT-116 = test: Growth inhibition of human HCT116 cells after 48 hrs by SRB assay; type: functional; conditions: HCT-116, 48 h; summary of the method: as §2
SF-295 [7] = test: Growth inhibition of human SF295 cells after 48 hrs by SRB assay; type: functional; conditions: SF-295, 48 h; summary of the method: as §2
SF-539 = test: Growth inhibition of human SF539 cells after 48 hrs by SRB assay; type: functional; conditions: SF-539, 48 h; summary of the method: as §2
SNB-19 = test: Growth inhibition of human SNB19 cells after 48 hrs by SRB assay; type: functional; conditions: SNB-19, 48 h; summary of the method: as §2
UACC-62 = test: Growth inhibition of human UACC62 cells after 48 hrs by SRB assay; type: functional; conditions: UACC-62, 48 h; summary of the method: as §2
OVCAR-4 = test: Growth inhibition of human OVCAR4 cells after 48 hrs by SRB assay; type: functional; conditions: OVCAR-4, 48 h; summary of the method: as §2
[8] = Growth inhibition of human NCI-ADR-RES cells after 48 hrs by SRB assay; type: functional; summary of the method: as §2
ACHN = test: Growth inhibition of human ACHN cells after 48 hrs by SRB assay; type: functional; summary of the method: as §2
PC-3 = test: Growth inhibition of human PC3 cells after 48 hrs by SRB assay; type: functional; conditions: PC-3, 48 h; summary of the method: as §2
MCF7 = test: Growth inhibition of human MCF7 cells after 48 hrs by SRB assay; type: functional; conditions: MCF7, 48 h; summary of the method: as §2
MDA-MB-435 = test: Growth inhibition of human MDA-MB-435 cells after 48 hrs by SRB assay; type: functional; conditions: MDA-MB-435, 48 h; summary of the method: as §2
T47D = test: Growth inhibition of human T47D cells after 48 hrs by SRB assay; type: functional; summary of the method: as §2
RXF 393 = test: Anticancer activity against human RXF393 cells assessed as cell growth at 10 uM after 48 hrs by SRB assay; type: functional; conditions: RXF 393, 48 h, read-out: Activity; summary of the method: as §1
UO-31 = test: Anticancer activity against human UO31 cells assessed as cell growth at 10 uM after 48 hrs by SRB assay; type: functional; conditions: UO-31, 48 h, read-out: Activity; summary of the method: as §1
HOP-92 [9] = test: Anticancer activity against human HOP92 cells assessed as cell growth at 10 uM after 48 hrs by SRB assay; type: functional; conditions: HOP-92, 48 h, read-out: Activity; summary of the method: as §1
RPMI-8226 [10] = test: Anticancer activity against human RPMI8226 cells assessed as cell growth at 10 uM after 48 hrs by SRB assay; type: functional; conditions: RPMI-8226, 48 h, read-out: Activity; summary of the method: as §1

## CCN(CC)c1ccc(/C=C2\S/C(=N/c3nc4ccc(C)cc4s3)NC2=O)cc1
SF-295 [1]
  growth at 10 µM: 22.5%
NCI60
  growth inhibition (GI): inactive
[2]
  growth at 10 µM: 69%

## Cc1ccc2nc(/N=C3\NC(=O)/C(=C/c4ccc(Cl)cc4)S3)sc2c1
SF-295 [1]
  growth at 10 µM: 4.01%
NCI60
  growth inhibition (GI): inactive
[2]
  growth at 10 µM: 56.5%

## COc1ccc(NC(=O)COc2ccc(Cl)cc2/C=C2\SC(=S)N(Nc3nc4ccccc4s3)C2=O)cc1
NCI60
  growth inhibition (GI): Active
SR
  growth at 10 µM: -71.5%
[2]
  growth at 10 µM: 50.4%
HL-60(TB)
  GI50: 2.29 µM
HL-60(TB); read-out: pTGI (converted)
  TGI: 6.92 µM
RPMI-8226 [3]
  GI50: 5.37 µM
RPMI-8226 [3]; read-out: pTGI (converted)
  TGI: 12.9 µM
NCI-H226
  GI50: 2.95 µM
NCI-H226; read-out: pTGI (converted)
  TGI: 6.92 µM
KM12
  GI50: 2.24 µM
KM12; read-out: pTGI (converted)
  TGI: 4.9 µM
SW-620
  GI50: 2.45 µM
SW-620; read-out: pTGI (converted)
  TGI: 6.31 µM
SNB-75 [4]
  GI50: 1.58 µM
SNB-75 [4]; read-out: pTGI (converted)
  TGI: 9.55 µM
U-251
  GI50: 2.95 µM
  TGI: 9.33 µM
LOX IMVI
  GI50: 1.66 µM
LOX IMVI; read-out: pTGI (converted)
  TGI: 3.24 µM
SK-MEL-28
  GI50: 2.19 µM
SK-MEL-28; read-out: pTGI (converted)
  TGI: 4.47 µM
OVCAR-3
  GI50: 2 µM
OVCAR-3; read-out: pTGI (converted)
  TGI: 3.72 µM
A498
  GI50: 2.57 µM
A498; read-out: pTGI (converted)
  TGI: 5.75 µM
DU-145
  GI50: 2.09 µM
DU-145; read-out: pTGI (converted)
  TGI: 3.98 µM
BT-549
  GI50: 3.02 µM
  TGI: 8.91 µM

## COc1ccc(NC(=O)COc2ccc(Cl)cc2/C=C2\S/C(=N/c3nc4ccc(C)cc4s3)NC2=O)cc1
SNB-75 [5]
  growth at 10 µM: -86.5%
NCI60
  growth inhibition (GI): Active
[2]
  growth at 10 µM: -36.9%
U-251
  GI50: 5.01 µM
  TGI: 20 µM
BT-549
  GI50: 6.03 µM
  TGI: 27.5 µM
HOP-92 [6]
  GI50: 0.457 µM
HOP-92 [6]; read-out: pTGI (converted)
  TGI: 10.2 µM
NCI-H23
  GI50: 7.76 µM
NCI-H23; read-out: pTGI (converted)
  TGI: 25.1 µM
HCT-116
  GI50: 4.57 µM
HCT-116; read-out: pTGI (converted)
  TGI: 34.7 µM
SF-295 [7]
  GI50: 3.39 µM
SF-295 [7]; read-out: pTGI (converted)
  TGI: 15.5 µM
SF-539
  GI50: 1.78 µM
SF-539; read-out: pTGI (converted)
  TGI: 3.63 µM
SNB-19
  GI50: 5.5 µM
SNB-19; read-out: pTGI (converted)
  TGI: 25.1 µM
UACC-62
  GI50: 5.37 µM
UACC-62; read-out: pTGI (converted)
  TGI: 39.8 µM
OVCAR-4
  GI50: 6.03 µM
OVCAR-4; read-out: pTGI
  TGI: > 100 µM
[8]
  GI50: 6.76 µM
[8]; read-out: pTGI
  TGI: > 100 µM
ACHN
  GI50: 6.46 µM
ACHN; read-out: pTGI (converted)
  TGI: 66.1 µM
PC-3
  GI50: 4.9 µM
PC-3; read-out: pTGI
  TGI: > 100 µM
MCF7
  GI50: 4.27 µM
MCF7; read-out: pTGI
  TGI: > 100 µM
MDA-MB-435
  GI50: 10 µM
MDA-MB-435; read-out: pTGI (converted)
  TGI: 34.7 µM
T47D
  GI50: 4.79 µM
T47D; read-out: pTGI
  TGI: > 100 µM

## COc1cc(/C=C2\SC(=S)N(Nc3nc4ccccc4s3)C2=O)ccc1O
NCI60
  growth inhibition (GI): inactive
RXF 393
  growth at 10 µM: -0.71%
[2]
  growth at 10 µM: 97.7%

## COc1ccc(/C=C2\S/C(=N/c3nc4ccc(C)cc4s3)NC2=O)cc1
NCI60
  growth inhibition (GI): inactive
UO-31
  growth at 10 µM: 80.4%
[2]
  growth at 10 µM: 106%

## COc1ccc(NC(=O)COc2ccc(/C=C3\SC(=S)N(Nc4nc5ccccc5s4)C3=O)cc2OC)cc1
NCI60
  growth inhibition (GI): inactive
UO-31
  growth at 10 µM: 78.6%
[2]
  growth at 10 µM: 107%

## Cc1ccc2nc(/N=C3\NC(=O)/C(=C/c4cc(Cl)ccc4OCC(N)=O)S3)sc2c1
HOP-92 [9]
  growth at 10 µM: 51.4%
NCI60
  growth inhibition (GI): inactive
[2]
  growth at 10 µM: 91.8%

## CCOC(=O)c1ccc(NC(=O)COc2ccc(Cl)cc2/C=C2\SC(=S)N(Nc3nc4ccccc4s3)C2=O)cc1
NCI60
  growth inhibition (GI): inactive
RPMI-8226 [10]
  growth at 10 µM: 20%
[2]
  growth at 10 µM: 74.7%

## CCN(CC)c1ccc(/C=C2\SC(=S)N(Nc3nc4ccccc4s3)C2=O)cc1
NCI60
  growth inhibition (GI): inactive
UO-31
  growth at 10 µM: 77.3%
[2]
  growth at 10 µM: 98.5%
